Measured values from ChEMBL document CHEMBL2331097, “Synthesis of 5,7-disubstituted-4-methyl-7H-pyrrolo[2,3-d]pyrimidin-2-amines as microtubule inhibitors” (Bioorg Med Chem, 2013).
Calls of active or inactive are those of the source. No cut-off for these calls is given here.

How the values were obtained:
[1] = Cytotoxicity against mouse JC cells assessed as inhibition of cell survival after 48 hrs by SRB assay; assay type: functional, cell-based
Outline: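 JC (CRL-2116) cells kept in RPMI-1640 with L-glutamine, 10% FBS and 50 μg/ml gentamicin at 37 °C, 5% CO₂. Cells were seeded at about 20% confluency and left 24 h to attach, then exposed to a range of concentrations for 48 h. Cells were PBS-washed, fixed in 10% trichloroacetic acid and stained with 0.4% SRB in 1% acetic acid. Dye was dissolved in 10 mM Tris and absorbance read at 570 nm.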

[2] = Ratio of compound IC50 to paclitaxel IC50 for mouse JC cells after 48 hrs by SRB assay; assay type: functional
[3] = test system: JC; experiment: Modulatory activity at P-gp in mouse JC cells assessed as lowest drug concentration required to increase intracellular [3H]taxol accumulation pretreated for 30 mins prior to [3H]taxol addition measured after 60 mins by liquid scintillation counting analysis; assay type: cell-based
Outline: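 JC cells were seeded at about 25% confluency and grown 3–4 days to near confluency. Medium was switched to serum-free, and compounds were preincubated for 30 min at 37 °C. About 0.1 µCi [³H]Taxol (75 Ci/mmol) per well followed, for 60 min at 37 °C. Cells were washed twice with ice-cold PBS and lysed in 1% SDS. Intracellular label was counted by liquid scintillation, and the lowest concentration giving maximal accumulation was recorded.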

Row | Structure (SMILES) | IC50 [1] | Ratio IC50 [2] | LED [3]
1 | COc1ccccc1Cn1cc(CCc2cc(OC)c(OC)c(OC)c2)c2c(C)nc(N)nc21 | 1 µM | 6.6 | 2 µM
2 | COc1cccc(Cn2cc(CCc3cc(OC)c(OC)c(OC)c3)c3c(C)nc(N)nc32)c1 | 1.4 µM | – | 0.5 µM
3 | COc1ccccc1Sc1cn(Cc2cc(OC)c(OC)c(OC)c2)c2nc(N)nc(C)c12 | 3 µM | – | inactive
4 | COc1ccccc1Cn1cc(Sc2ccccc2OC)c2c(C)nc(N)nc21 | 9 µM | – | inactive
5 | COc1ccc(Sc2cn(Cc3ccccc3)c3nc(N)nc(C)c23)cc1 | 10 µM | – | inactive
6 | COc1cc(Cn2cc(CCc3cc(OC)c(OC)c(OC)c3)c3c(C)nc(N)nc32)cc(OC)c1 | 3 µM | – | 1.5 µM
7 | COc1ccc(Cn2cc(Sc3ccccc3OC)c3c(C)nc(N)nc32)cc1 | 2.5 µM | – | inactive
